The list is not random: actives were taken first. Their share in the collection is about 2.3%.
TRPC4 agonist = activators of mouse TRPC4 channel | HEK293 TRPC4beta/mu-opioid, Fluo4 calcium fluorescence; active compounds read high | Q9QUQ5 | B-score at 10 µM | hit rate 0.49% among 310,000;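 active means B-score above 5 SD of library B-scores, and initial fluorescence ratio not above library mean plus 5 SD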;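 further: positive B-score marks a calcium rise read as TRPC4 activation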
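Assay system – TRPC4beta and mu-opioid receptor HEK293 stable cells · Measured by – Fluo4 fluorescence, kinetic · Schedule – dye loading 45 min room temperature, 110 s kinetic read · Read-out – B-scored integrated calcium fluorescence ratio · Controls – buffer and maximal DAMGO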
TRPC4 potent = allosterically enhances the mouse TRPC4 cation channel; B-score at 10 µM; hit rate 0.42% among 310,000; AID 2227; HEK293 TRPC4beta/mu-opioid, DAMGO EC20, Fluo-4 Ca2+ flux; active compounds read high;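 active means B-score of calcium response area above 5 SD of library B-scores, with initial fluorescence ratio within 5 SD of library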;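 further: B-score of integrated fluorescence ratio over time as area under calcium response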
TRPC6 activator = activators of mouse TRPC6 channel | Q61143 | HEK293-TRPC6 membrane potential dye fluorescence; active compounds read high | B-score at 10 µM | hit rate 0.13% among 310,000 | AID 2550;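 active means B-score of the integrated fluorescence ratio above library mean plus 3 SD, and starting fluorescence ratio within library mean plus 5 SD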;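 further: higher score means more depolarization so channel activation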
Target sequence (Q61143 whole entry, looked up): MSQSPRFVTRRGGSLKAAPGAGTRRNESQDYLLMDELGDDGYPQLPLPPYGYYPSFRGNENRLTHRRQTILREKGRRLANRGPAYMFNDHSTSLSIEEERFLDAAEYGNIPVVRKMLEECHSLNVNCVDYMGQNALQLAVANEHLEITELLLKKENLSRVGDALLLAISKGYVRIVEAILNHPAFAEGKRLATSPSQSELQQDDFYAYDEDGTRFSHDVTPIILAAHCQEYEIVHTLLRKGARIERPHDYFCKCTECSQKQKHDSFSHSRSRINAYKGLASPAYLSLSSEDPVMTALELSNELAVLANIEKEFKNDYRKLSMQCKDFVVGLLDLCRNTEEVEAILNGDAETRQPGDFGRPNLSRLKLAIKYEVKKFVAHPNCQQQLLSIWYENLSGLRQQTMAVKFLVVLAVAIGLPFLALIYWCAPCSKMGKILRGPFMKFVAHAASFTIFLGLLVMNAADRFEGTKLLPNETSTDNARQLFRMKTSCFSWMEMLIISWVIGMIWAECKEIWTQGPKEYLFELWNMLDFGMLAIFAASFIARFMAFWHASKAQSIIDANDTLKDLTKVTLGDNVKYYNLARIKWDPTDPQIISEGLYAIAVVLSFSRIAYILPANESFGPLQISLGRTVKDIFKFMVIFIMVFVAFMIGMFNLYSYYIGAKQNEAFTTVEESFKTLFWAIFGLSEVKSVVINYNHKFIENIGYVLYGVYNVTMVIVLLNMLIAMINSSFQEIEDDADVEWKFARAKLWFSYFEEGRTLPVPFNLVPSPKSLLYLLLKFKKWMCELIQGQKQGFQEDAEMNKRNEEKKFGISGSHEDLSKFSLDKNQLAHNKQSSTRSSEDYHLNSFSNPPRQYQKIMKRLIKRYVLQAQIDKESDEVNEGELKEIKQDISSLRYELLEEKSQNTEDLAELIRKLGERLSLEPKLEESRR
TRPC4 inh = TRPC4 (mouse) channel inhibition | HEK293 TRPC4beta/mu-opioid, DAMGO-evoked Fluo4 calcium flux; active compounds read low | B-score at 10 µM | hit rate 0.39% among 300,000 | AID 2247;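 active means B-score over 3 SD under the library average, no early fluorescence shift, positive overall ratio signal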
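Material: HEK293 cells with stable TRPC4beta plus mu-opioid receptor expression; probe or stimulus: DAMGO in two steps, submaximal then maximal; technique: Fluo4 calcium fluorescence by kinetic imaging, 5 s 1 Hz baseline; measure: integrated fluorescence ratio relative to baseline, converted to per-well B score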
TRPC6 inhibitor = blocks the mouse TRPC6 cation channel. Q61143. HEK293-TRPC6, membrane potential dye, ACh-evoked depolarization; active compounds read low. B-score at 10 µM. hit rate 1.1% among 310,000;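 active means B-score under library mean minus 3 SD, initial fluorescence not abnormally high, positive integrated signal ratio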;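 further: B-score derived from integrated fluorescence ratio over the kinetic read; more negative B-score means stronger inhibition of depolarization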
TRPC4 sel inh 2 = mouse TRPC4 off-target activity of TRPC6 inhibitors, second screen. shares compounds with TRPC6 inhibitor. HEK293 TRPC4/MOR, membrane potential dye fluorescence; channel activated by saturating DAMGO dose. inhibition, % at 10 µM. hit rate 42% among 920. AID 2776;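 active means compounds whose fluorescence signal differed from control wells by over 3 SD, either direction, in both duplicate plates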
TRPC4 spec = mouse TRPC4 off-target activity of TRPC6 inhibitors. shares compounds with TRPC6 inhibitor. HEK293 TRPC4/mu-opioid, membrane potential fluorescence. activity change, negative = inhibition, % at 10 µM. hit rate 61% among 920;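 active means rise or fall in signal beyond 3 SD of buffer-only wells in both replicate plates, either sign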;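 further: integrated kinetic ratio of fluorescence range over baseline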
HEK293 MPD ctr 2-1 = second check of TRPC6 inhibitor effects in parental HEK293 cells. signal change vs control, % at 10 µM. hit rate 31% among 920. parental HEK293 membrane potential dye fluorescence; maximal acetylcholine challenge after compound addition. shares compounds with TRPC6 inhibitor;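 active means membrane potential signal moving either way by over 3 SD of the maximum-effect control, in both duplicate plates, meaning non-specific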
HEK293 MPD ctr-1 = parental HEK293 nonspecific activity of TRPC6 inhibitors; hit rate 60% among 920; membrane potential signal change, % at 10 µM; shares compounds with TRPC6 inhibitor; parental HEK293 membrane potential dye fluorescence;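 active means membrane potential signal shifting up or down by more than 3 SD of buffer-only wells, on both duplicate plates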
HEK293 MPD ctr-2 = checks TRPC6 modulator effects in parental HEK293 cells | shares compounds with TRPC6 inhibitor | hit rate 51% among 2,400 | membrane potential dye fluorescence | membrane potential signal change, % at 10 µM | AID 488924;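 active means membrane potential signal moves up or down beyond 5 SD from buffer-only wells, on both duplicate plates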
HEK293 MPD ctr 2-2 = parental HEK293 nonspecific activity of TRPC6 modulators, second screen; shares compounds with TRPC6 inhibitor; membrane potential dye fluorescence; after compound, maximal acetylcholine stimulation; inhibition, % at 10 µM; hit rate 14% among 2,400; AID 488926;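 active means membrane potential signal drops by more than 5 SD from the mean control signal, in both duplicate plates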;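 further: plate controls were acetylcholine ECmax control wells for no effect and buffer only wells for full effect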
TRPC4/MOR mod = selectivity of TRPC6 modulators against mouse TRPC4 | shares compounds with TRPC6 inhibitor | HEK293 TRPC4/mu-opioid, membrane potential fluorescence | percent change from control (negative = decrease, positive = increase), % at 10 µM | hit rate 69% among 2,400;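 active means membrane potential signal moved up or down beyond 5 SD of buffer control wells, in both duplicate plates, actives on both sides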;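 further: plate controls were assay buffer wells for no effect and DAMGO maximal-effect wells for full effect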
TRPC4 ctr inh 2 = second check of whether TRPC6 modulators also affect mouse TRPC4; inhibition, % at 10 µM; shares compounds with TRPC6 inhibitor; hit rate 55% among 2,400; HEK293 TRPC4/mu-opioid, membrane potential dye fluorescence; stimulated with maximal-effect DAMGO;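 active means drop in membrane potential signal beyond 5 SD of the control wells in both duplicate plates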;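 further: TRPC4 counter screen for TRPC6 hits run under conditions tuned for TRPC6 not TRPC4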
TRPC6 block conf = confirmation of mouse TRPC6 inhibitors. shares compounds with TRPC6 inhibitor. HEK293-TRPC6, membrane potential dye, ACh-evoked depolarization. inhibition, % at 10 µM. hit rate 43% among 3,300. AID 488960;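 active means fluorescence ratio falls more than 5 SD below the full-stimulation control mean, in both duplicate runs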;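 further: integrated fluorescence ratio of peak minus minimum over baseline after agonist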
TRPC6 act confirm = mouse TRPC6 activator confirmation. shares compounds with TRPC6 inhibitor. HEK293-TRPC6 membrane potential dye fluorescence, FDSS. activation, % at 10 µM. hit rate 11% among 2,800. AID 488961;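 active means ratio signal rise beyond 5 SD above unstimulated control wells' mean, seen in both duplicate runs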;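 further: plate controls were buffer EC0 wells for no effect and acetylcholine ECmax response for full effect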
Numbers without * were called inactive; i = inactive; · = not tested or not shown; + = active, no number.

SMILES	TRPC4 agonist	TRPC4 potent	TRPC6 activator	TRPC4 inh	TRPC6 inhibitor	HEK293 MPD ctr-2	HEK293 MPD ctr 2-2	TRPC4/MOR mod	TRPC4 ctr inh 2	TRPC6 block conf	TRPC6 act confirm	others
O=C(Nc1nnc(-c2ccccc2Cl)o1)c1ccc(S(=O)(=O)N2CCCCCC2)cc1	71*	i	i	i	-6.3*	i	i	-10%*	i	i	i
OC(c1cc(-c2ccc(C(F)(F)F)cc2)nc(C(F)(F)F)c1)C1CCCCN1 (stereo not drawn)	43*	i	i	i	-5.9*	i	57%*	-10%*	54%*	i	i
Cc1cc(N2CCN(C)CC2)nc2ccc(NC(=O)CCC(=O)N3CCN(c4ccc([N+](=O)[O-])cc4)CC3)cc12	i	i	12*	i	i	237%*	i	44%*	i	i	84%*
Cc1cccc(OCC(=O)O/N=C(\N)c2ccncc2)c1	i	i	i	i	i	·	·	·	·	·	·
O=C(Nc1scc(-c2ccc(Br)cc2)c1C(=O)O)c1ccccc1F	i	i	i	i	-5.3*	i	i	i	40%*	54%*	i
O=C(Cn1c(-c2ccccc2)c[n+]2ccsc12)c1ccccc1	i	i	i	-11*	-5.3*	i	i	16%*	58%*	i	i
Cc1c(N(C)C)nc2ccccc2c1N	i	i	i	i	-10*	·	·	·	·	i	i	TRPC4 sel inh 2=44%*;TRPC4 spec=-18%*;HEK293 MPD ctr 2-1=i;HEK293 MPD ctr-1=-312%*
COCCn1c(SCC(=O)N(C(C)C)C(C)C)nnc1-c1cc2ccccc2cc1O	i	i	i	i	-5.1*	i	i	i	i	42%*	·
CC(C)c1ccc(NC2CCCN(C(=O)C3=NN(C)C(=O)CC3)C2)cc1 (stereo not drawn)	i	i	i	i	i	·	·	·	·	·	·
COc1cc2c(cc1OC)-c1cc3ccc4c(c3c[n+]1CC2)OCO4	i	i	i	i	-7.4*	i	91%*	-194%*	37%*	46%*	i
COc1ccc(/C=N/n2c(-c3n[nH]c4c3CCC4)n[nH]c2=S)cc1	i	i	i	i	-5*	i	i	i	i	i	·
CCOC(=O)c1ccc(NC(=O)CN(Cc2ccc(Cl)cc2)S(C)(=O)=O)cc1	i	i	i	i	-6.6*	·	·	·	·	i	i	TRPC4 sel inh 2=i;TRPC4 spec=-12%*;HEK293 MPD ctr 2-1=i;HEK293 MPD ctr-1=i
CN1CCc2c(sc(NC(=O)c3ccc(S(=O)(=O)N4CCCCCC4)cc3)c2C(N)=O)C1	i	i	i	i	-6.5*	i	i	-69%*	i	i	i
OC(COc1ccc2ccccc2c1Br)Cn1ccnc1 (stereo not drawn)	i	i	i	i	i	·	·	·	·	·	·
CC(=O)Nc1ccccc1OCC(=O)NCCC1=CCCCC1	i	i	i	i	i	·	·	·	·	·	·
CCCN(CC(=O)Nc1ccccc1C)C(=O)CCNC(=O)c1ccccc1Cl	i	i	i	i	i	·	·	·	·	·	·
CCOc1cc2nc(-c3ccc(OC)c(OC)c3)nc(N3CC(C)OC(C)C3)c2cc1OC (stereo not drawn)	i	i	i	i	-8.3*	·	·	·	·	i	i	TRPC4 sel inh 2=i;TRPC4 spec=-20%*;HEK293 MPD ctr 2-1=i;HEK293 MPD ctr-1=i
O=C(CCCOc1ccc(Cl)cc1)NC1CCCCC1	i	i	i	i	i	·	·	·	·	·	·
Cc1ccccc1OCCCCCCN1CCNCC1	i	10*	i	i	-8.2*	·	·	·	·	i	i	TRPC4 sel inh 2=54%*;TRPC4 spec=1.8%*;HEK293 MPD ctr 2-1=i;HEK293 MPD ctr-1=4.1%*
O=C(CC12CC3CC(CC(C3)C1)C2)NC1CC1	i	i	i	i	i	·	·	·	·	·	·
CCOC(=O)/C(=C/c1ccc(N2CCC(c3ccccc3)=N2)cc1)C(C)=O	i	i	14*	i	i	582%*	i	51%*	i	i	43%*
C=CCn1c(SCc2csc(-c3ccc(C)cc3)n2)nnc1-c1ccccc1OC	i	i	i	i	i	·	·	·	·	·	·
O=C1CCC(C(=O)N2CCC(CO)CC2)CN1Cc1ccc(Cl)cc1 (stereo not drawn)	i	i	i	i	i	·	·	·	·	·	·
O=C(CN1CCCC1)N1CCCc2c1c(=O)oc1ccc(OCc3ccccc3)cc21	i	i	i	i	-6.5*	i	i	i	70%*	i	i
Cn1c2c(c(=O)n1-c1ccccc1)CSCC2	i	i	i	i	i	·	·	·	·	·	·
COc1cccc(CN(C)C(=O)CSc2nc3ccccc3[nH]2)c1OC	i	i	i	i	i	·	·	·	·	·	·
O=C(OCC(=O)N1CCN(c2ccccc2)CC1)c1ccc[n+]([O-])c1	i	i	i	i	i	·	·	·	·	·	·
O=C(Nc1cccc2ccccc12)/C(=C/c1ccc([N+](=O)[O-])cc1)NC(=O)c1ccccc1	i	i	i	i	-6*	i	i	i	71%*	58%*	i
CCOC(=O)c1sc(NC(=O)CSc2n[nH]c(-c3ccncc3)n2)c(C#N)c1C	i	i	i	i	i	·	·	·	·	·	·
